Results from different studies.
Each line is one published result; the experiments were not run side by side.
Target: 5-hydroxytryptamine receptor 2A (HTR2A, Homo sapiens, UniProt P28223)
Effect on: ligand displacement

SMILES | assay | conditions | inhibition
C#CCOCCOCCOc1ccc2c3c1C1CCCC1N3CCNC2 (racemic) | radioligand | 10 µM | ~70%
O=C(c1ccc(Cl)cc1)N(Cc1ccccc1)C1CCCCC1 | radioligand | 10 µM | 14.5%
N#Cc1cc(Cn2c(N3CCCC3)nc3ccccc32)ccc1F |  | 10 µM | 5.32%
CN1CCN(CCCOc2ccc(=O)n(-c3ccc(Cl)c(Cl)c3)n2)CC1 |  | 1 µM | 34.9%
CCCNc1nc2ccccc2n1Cc1ccc(Cl)cc1 |  | 10 µM | 59.8%
COc1ccc(-n2nc(OCCCN3CCCCC3)ccc2=O)cc1 |  | 1 µM | 49.4%
COc1cc2c3c(c1OC)-c1cc4c(cc1CC3N(C)CC2c1ccccc1)OCO4 (stereo not shown) | radioligand | 10 µM | < 50%
Oc1cccc(Nc2nc(-c3ccc(F)cc3F)cs2)c1 | radioligand | 10 µM | 67%
CCN(CC)c1ccc(C2Nc3ccc(C(=O)c4ccccc4)cc3NC3=C2C(=O)CC(C)(C)C3)cc1 (stereo not shown) | radioligand | 10 µM | -10%
O=C1N=C(N2CCCCN2)S/C1=C\c1ccc(F)cc1O | radioligand | 10 µM | 17%
